High-throughput results from PubChem BioAssay.
Hits are enriched below; roughly 6.1% of the tested compounds scored in any of these assays.
RAM inhibit: inhibitors of the yeast RAM network. S. cerevisiae dse1pr::URA3 reporter, 5-FOA growth OD615, 2 d; analog-sensitive cbk1-as2 kinase mutant strain. inhibition, % at 50 µM. hit rate 1.8% among 190,000. AID 868;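 active means inhibition above a set limit, 3 SD over mean compound inhibition, cut at about 8.4% in these data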;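 further: 0% = DMSO-only wells with no growth and 100% = 10 µM 1-NA-PP1 full growth; inhibition rescues growth on 5-FOA so higher OD means more RAM inhibition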
Yeast growth inh: chemicals that inhibit yeast BB579 growth in restrictive medium (lifespan-shortening candidates); S. cerevisiae BB579 growth, OD615, 48 h; inhibition, % at 10 µM; hit rate 0.51% among 140,000;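 active means inhibition above a set limit, 3 SD over the mean compound inhibition, cut at about 44% in these data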
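System: Saccharomyces cerevisiae DeaD strain BB579, replicative lifespan model yeast | Buffer or medium: Restrictive glucose-based CSMM-D medium | Times: 4 h preincubation and 48 h exposure at 30 °C | Detection: OD615 turbidity measurement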
WT yeast gro inh: growth inhibition of WT yeast, mitochondrial fusion screen; inhibition, % at 10 µM; hit rate 2.1% among 190,000; mitochondrial fusion phenotypic screen, WT strain; in the data active means inhibition above about 58%; tested in S. cerevisiae
Measles CPE: protection of cells from measles virus | Measles virus-infected cells, CPE protection, absorbance | protection (pct of control), % at 4 µM | hit rate 1.5% among 140,000 | AID 841; in the data active means protection mostly above about 24%, no sharp cut-off; inactive means mostly below about 26%
Yeast life ext: yeast lifespan extension | AID 775 | S. cerevisiae growth with nicotinamide, OD615; deaD strain in restrictive glucose medium | inhibition of the nicotinamide effect, % at 10 µM | hit rate 0.68% among 130,000;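 active means inhibition above a set limit, placed 3 SD over the median of all compounds, cut at about 26% in these data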;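 further: 0% = nicotinamide-treated wells and 100% = cells grown without nicotinamide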
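Assay system: engineered S. cerevisiae DeaD replicative-lifespan strain, galactose-grown log-phase cells; medium: restrictive CSMM-D dextrose medium; also added: nicotinamide, 1.5 mM, co-present with compound; schedule: 48 h compound exposure at 30 °C, humidified; detection: absorbance at 615 nm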
DAT uptake mod: modulates human dopamine transporter uptake under cocaine; LLC-PK1 hDAT cells, [14C]-dopamine uptake with cocaine IC80; actives deviate in either direction; B-score at 10 µM; hit rate 1.3% among 110,000;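 active means Z score or B-score, a plate-position-corrected score, falls beyond the plate's 99.7% confidence bounds, in either direction; inactive means both scores lie inside the 99.7% bounds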;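 further: scored against the spread of the other compound wells on the same plate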
Target sequence (Q01959 whole entry, looked up): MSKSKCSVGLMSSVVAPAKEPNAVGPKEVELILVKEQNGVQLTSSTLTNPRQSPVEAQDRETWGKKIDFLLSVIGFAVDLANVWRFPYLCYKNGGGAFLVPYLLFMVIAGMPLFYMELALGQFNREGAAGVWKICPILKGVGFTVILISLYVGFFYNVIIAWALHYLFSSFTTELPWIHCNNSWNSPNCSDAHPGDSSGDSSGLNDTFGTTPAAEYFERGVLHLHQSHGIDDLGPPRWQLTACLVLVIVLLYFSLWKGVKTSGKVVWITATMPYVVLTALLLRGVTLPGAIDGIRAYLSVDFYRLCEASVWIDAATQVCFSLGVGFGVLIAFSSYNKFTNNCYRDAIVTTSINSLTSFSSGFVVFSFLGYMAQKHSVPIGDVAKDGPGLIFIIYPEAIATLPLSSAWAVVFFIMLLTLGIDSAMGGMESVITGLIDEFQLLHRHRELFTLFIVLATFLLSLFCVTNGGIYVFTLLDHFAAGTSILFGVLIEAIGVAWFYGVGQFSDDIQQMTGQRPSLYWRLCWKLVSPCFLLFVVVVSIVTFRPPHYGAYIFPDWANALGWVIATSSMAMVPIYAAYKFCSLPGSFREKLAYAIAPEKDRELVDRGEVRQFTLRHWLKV
* hit, by the source's call; . = not tested or not shown.

SMILES | RAM inhibit | Yeast growth inh | WT yeast gro inh | Measles CPE | Yeast life ext | DAT uptake mod
Cc1ccc2c(c1)c1c3n2CCCNC3CCC1 (stereo unspecified) | 2 | -1 | -5 | 10 | 5 | -1.3
Cc1ccc(S(=O)(=O)N2CCC(=O)N(C(COCc3cccc(C(F)(F)F)c3)Cc3ccccc3)CC2)cc1 (stereo unspecified) | 9.8* | -42 | 0 | 4 | 20 | 0.75
S=C(Nc1cccc(Cl)c1)Nc1cccc2cnccc12 | 0 | -3 | 70* | 13 | 4 | .
CCOC(=O)N1CCC(NC(=O)c2cccc3c2C(=O)N(c2ccc(OC)cc2)C3)CC1 | 2 | -33 | -5 | 11 | 15 | 1.3
O=C(/C=C/N1CCOCC1)c1ccc(-c2ccccc2)cc1 | 2 | 99* | 3 | 2 | -32 | -0.49
Cc1ccc(CNC(=O)/C(C#N)=C/c2ccc(C)s2)cc1 | 3 | -5 | 11 | 20* | -21 | 0.0019
O=C(NC(=S)N1CCCc2ccccc21)c1ccc(Cl)cc1 | 1 | -25 | 48 | 23 | 0 | .
Cc1ccc(-n2c(C)cc(C(=O)CN3CCCCC3)c2C)cc1 | 1 | -9 | -9 | 4 | 6 | .
Cc1ccc(S(=O)(=O)Cc2c(C)noc2C)cc1 | 1 | -52 | 5 | 21 | -7 | -0.27
Cc1cccc(NC(=S)NCC(c2cccnc2)N(C)C)c1 (stereo unspecified) | 1 | -16 | -19 | 3 | 8 | .
CCOc1ccccc1-c1nnc(SCC(=O)Nc2ccccc2)o1 | 10* | -38 | 9 | 9 | -18 | 0.021
CC(C)N1C/C(=C/c2cccnc2)C(=O)/C(=C/c2cccnc2)C1 | 2 | -56 | 5 | 6 | 41* | .
O=C(NNc1ccc(C2CCCCC2)cc1)C(O)(c1ccccc1)c1cccs1 (stereo unspecified) | 1 | -28 | 89* | 13 | 3 | 0.94
CC(=O)c1c(C)[nH]c(C(=O)Nc2nc(-c3ccc(Cl)cc3)cs2)c1C | 1 | -39 | 86* | 6 | -3 | .
CC(Oc1ccc(C(=O)NCCc2ccccc2)cc1)C(=O)O (stereo unspecified) | 2 | -6 | 7 | 1 | -6 | -0.57
CCCc1[nH]nc2c1C(c1cc(OC)cc(OC)c1)C(C#N)=C(N)O2 (stereo unspecified) | -1 | 6 | 12 | 83* | -1 | -0.39
CC(C)CC(CO)N1CCN(C(=O)c2cccc(Cl)c2)CCC1=O (stereo unspecified) | . | . | . | . | . | 0.02
O=C(COc1ccccc1)NCCSCc1ccc(Cl)cc1 | 9.9* | -18 | 20 | 4 | -6 | .
COc1cc(Br)cc(CNc2ccc(F)c([N+](=O)[O-])c2)c1O | 8.9* | . | 35 | . | . | .
Cc1cc(=O)[nH]c(N2CCc3ccccc3C2)n1 | 1 | -50 | 7 | 9 | -8 | -0.39
CCCOP(=O)(OCCC)C(Nc1ccc(C(=O)O)cc1)c1ccccc1 (stereo unspecified) | 1 | . | -7 | . | . | .
CN(C)c1ccc(NC(=O)c2ccc(Cn3cc([N+](=O)[O-])cn3)cc2)cc1 | 2 | . | -3 | . | . | .
CC(C)(C)c1nc(NC(=O)Nc2ccccc2)sc1Br | 3 | . | 59* | . | . | .
O=C(c1ccc(Cl)c(Cl)c1)N1CCC(=O)N(C(COCc2ccc(Cl)cc2)Cc2ccccc2)CC1 (stereo unspecified) | 8 | -20 | 45 | 25 | 7 | -0.36
Cc1cc(NC(=S)NC(=O)C2CC2)ccc1Br | -2 | -50 | 45 | 6 | -4 | .
SMILES | RAM inhibit | Yeast growth inh | WT yeast gro inh | Measles CPE | Yeast life ext | DAT uptake mod
CC(C)(C)c1ccc(-c2nnc(SCCC#N)n2C2CCCC2)cc1 | 8 | -15 | 66* | 11 | 0 | -1.9
COc1cccc(C2CC(c3ccc(C)cc3)Nc3nc(N)nn32)c1 (stereo unspecified) | 0 | -26 | 1 | 40* | 3 | -0.39
Cc1nc2[nH]c(=S)n(C)c(=O)c2nc1C | 2 | -37 | -22 | 6 | 2 | .
Cc1ccc(-n2c(C)nn(CC#N)c2=O)cc1 | 0 | . | -11 | . | . | .
O=C(NCc1ccccc1)c1cccc(COc2cc(Cl)ccc2Cl)c1 | 8 | -46 | -13 | 44* | 6 | .
COc1ccccc1-c1cc(C(F)(F)F)nc(N2CCCCC2)n1 | 4 | -35 | 74* | 20 | -12 | -0.72
CN(C[C@H](CC1CCCCC1)N(C[C@H](Cc1ccccc1)N(CCc1ccccc1)N=O)N=O)N=O | 11* | . | 0 | . | . | -0.25
